For three compounds, Activity and MIC results are on record in ChEMBL document CHEMBL2062382, “Bicyclic C21 terpenoids from the marine sponge Clathria compressa” (J Nat Prod, 2012).

In brackets after ≈: the same amount, converted by molar mass. Activity calls are given as the source filed them. The rule behind the calls is not given here.

Series [1] relates to Staphylococcus aureus. The series is described as follows: Antibacterial activity against Staphylococcus aureus ATCC 6538P up to 128 ug/ml after 20 hrs by broth microdilution method. Format: functional, organism-based. Summed up:
(§1)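 Strains are grown on Müller-Hinton agar at 37 °C for 24 h, then in Müller-Hinton broth at 37 °C for 24 h. Mid-log cells at an initial 600 nm absorbance of 0.001 are exposed to two-fold serial dilutions from 0.01 to 128 µg/mL, in duplicate. Samples are dissolved in 5% DMSO/H2O, giving final DMSO below 0.5% in wells and matched in controls. Methicillin is the reference. MIC is read after 20 h at 37 °C with gentle shaking.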

The test system of a further series is Klebsiella pneumoniae. The series is described as follows: Antibacterial activity against Klebsiella pneumoniae ATCC 10031 at 128 ug/ml after 20 hrs by broth microdilution method. Format: functional, organism-based. Summed up: as §1
Background: Broth dilution looks for growth in wells or tubes with falling amounts of substance.

Series [2] deals with Staphylococcus aureus. The series can be described thus: Antibacterial activity against vancomycin-resistant Staphylococcus aureus up to 128 ug/ml after 20 hrs by broth microdilution method. Format: functional, organism-based. Summed up:
(§2)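 ATCC strains grown on Müller-Hinton agar 37 °C 24 h, then in Müller-Hinton broth 37 °C 24 h. MIC by two-fold serial broth microdilution, 0.01 to 128 μg/mL; samples dissolved in 5% DMSO in water, final DMSO below 0.5% in all wells, duplicate. Mid-log cells at initial A600 0.001; read after 20 h at 37 °C with gentle shaking. Methicillin control included.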

Another series concerns Escherichia coli. The series can be described thus: Antibacterial activity against Escherichia coli KCTC 1923 at 128 ug/ml after 20 hrs by broth microdilution method. In kind it is functional, organism-based.
Series [3] can be described thus: Cytotoxicity against human BG02 cells at 40 uM. In kind it is cell-based. The following applies: bg02, 40 µM. Summed up: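 Growth inhibition of human embryonic stem cells (BG02) was tracked by real-time cell electronic sensing (RT-CES) in a 96-well format, with each compound tested at 40 µM.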
Series [4] has as its system Staphylococcus aureus. The series can be described thus: Antibacterial activity against methicillin-resistant Staphylococcus aureus ATCC 33591 up to 128 ug/ml after 20 hrs by broth microdilution method. In kind it is functional, organism-based. Summed up: as §2
For series [5], the system named is Staphylococcus aureus. The series can be described thus: Antibacterial activity against methicillin-resistant Staphylococcus aureus ATCC 33591 after 20 hrs by broth microdilution method. In kind it is functional. The settings on record: ATCC 33591, 20 h. Summed up:
as §2

Series [6] has as its system Staphylococcus aureus. The series is described as follows: Antibacterial activity against Staphylococcus aureus ATCC 6538P after 20 hrs by broth microdilution method. Format: functional. Summed up: as §1
The subject of series [7] is Staphylococcus aureus. The series is described as follows: Antibacterial activity against vancomycin-resistant Staphylococcus aureus after 20 hrs by broth microdilution method. In kind it is functional. Summed up: as §2

`C=C1CC[C@@H]2[C@](C)(CCC[C@@]2(C)/C=C/C=C(C)C)[C@H]1CC(=O)NCCS(=O)(=O)O` (relative stereo): the outcome in the series on Staphylococcus aureus [1], in the series on Klebsiella pneumoniae, in the series on Staphylococcus aureus [2], in the series with Escherichia coli and with Staphylococcus aureus [4] was inactive. Further, the Activity entry in [3] is given as “Non-toxic”.

Regarding `C=C1CC[C@@H]2[C@](C)(CCC[C@@]2(C)/C=C/C=C(C)C)[C@H]1CC(=O)O` (relative stereo), the minimum inhibitory concentration (MIC) in the series with Staphylococcus aureus [5] is 64 µg/mL (≈ 202 µM); in the series with Staphylococcus aureus [6], 32 µg/mL (≈ 101 µM); against Staphylococcus aureus [7] it was 64 µg/mL (≈ 202 µM). The outcome in the series on Klebsiella pneumoniae and in the series on Escherichia coli was inactive. For the same compound, the Activity result in [3] is listed as “Non-toxic”.

For `C=C1CC[C@@H]2[C@](C)(CCC[C@@]2(C)/C=C/C(O)C(C)(C)O)[C@H]1CC(=O)NCCS(=O)(=O)O` (relative stereo), the result in the series with Staphylococcus aureus [1], with Klebsiella pneumoniae, in the series with Staphylococcus aureus [2], in the series on Escherichia coli and in the series on Staphylococcus aureus [4] was inactive. For the same compound, in series [3], the Activity result is on record as “Non-toxic”.

Usually MIC stands for the least concentration at which growth counts as inhibited. Lower therefore signals a more susceptible organism.
